ChEMBL document CHEMBL1629526, “4-[1-(Substituted aryl/alkyl carbonyl)-benzoimidazol-2-yl]-benzenesulfonic acids: synthesis, antimicrobial activity, QSAR studies, and antiviral evaluation” (Eur J Med Chem, 2010)
Converted amounts (≈) assume the structure as drawn.

Key:
[1] = tested on: Vesicular stomatitis virus; experiment: Antiviral activity against Vesicular stomatitis virus infected in human HeLa cells assessed as inhibition of virus induced cytopathicity by visual scoring of CPE; assay type: functional, organism-based
Aspergillus niger = experiment: Antimicrobial activity against Aspergillus niger after 7 days by tube dilution method; assay type: functional; settings: 168 h
Influenza B virus [2] = experiment: Antiviral activity against Influenza B virus infected in MDCK cells assessed as inhibition of virus induced cytopathicity after 2 to 4 days by MTS assay; assay type: functional, organism-based
[3] = Cytotoxicity against cat CRFK cells assessed as cell viability by MTS assay; assay type: cell-based, Felis catus; settings: crfk
Method in brief: (§1)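 Uninfected cultures were run in parallel with the antiviral assays. Viability was read by colorimetric formazan MTS assay.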

Influenza A virus [4] = experiment: Antiviral activity against Influenza A H3N2 virus subtype infected in MDCK cells assessed as inhibition of virus induced cytopathicity after 2 to 4 days by MTS assay; assay type: functional, organism-based
Influenza A virus [5] = experiment: Antiviral activity against Influenza A H1N1 virus subtype infected in MDCK cells assessed as inhibition of virus induced cytopathicity by visual scoring of CPE; assay type: functional, organism-based
Staphylococcus aureus = experiment: Antimicrobial activity against Staphylococcus aureus after 24 hrs by tube dilution method; assay type: functional
[6] = Cytotoxicity against human HeLa cells assessed as altered cell morphology; assay type: cell-based
Method in brief: (§2)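 Uninfected cell cultures run alongside the antiviral assays, exposed to serial compound dilutions and incubated at 37 °C for 2–4 days. Toxicity was scored microscopically and reported as the minimum cytotoxic concentration (MCC), the lowest concentration causing a detectable change in normal cell morphology.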

Human alphaherpesvirus 1 [7] = experiment: Antiviral activity against thymidine kinase deficient acyclovir-resistant Herpes simplex virus 1 KOS infected in HEL cells assessed as inhibition of virus induced cytopathicity after 2 to 4 days by MTS assay; assay type: functional, organism-based; settings: Human alphaherpesvirus 1, KOS
[8] = tested on: Respiratory syncytial virus; experiment: Antiviral activity against Respiratory syncytial virus infected in human HeLa cells assessed as inhibition of virus induced cytopathicity by visual scoring of CPE; assay type: functional, organism-based
Coxsackievirus B4 [9] = experiment: Antiviral activity against coxsackievirus B4 infected in human HeLa cells assessed as inhibition of virus induced cytopathicity by visual scoring of CPE; assay type: functional, organism-based; settings: Enterovirus B
Vaccinia virus = experiment: Antiviral activity against Vaccinia virus infected in HEL cells assessed as inhibition of virus induced cytopathicity after 2 to 4 days by MTS assay; assay type: functional, organism-based; settings: Orthopoxvirus vaccinia
Candida albicans = experiment: Antimicrobial activity against Candida albicans after 48 hrs by tube dilution method; assay type: functional
Human alphaherpesvirus 1 [10] = experiment: Antiviral activity against Herpes simplex virus 1 KOS infected in HEL cells assessed as inhibition of virus induced cytopathicity after 2 to 4 days by MTS assay; assay type: functional, organism-based; settings: Human alphaherpesvirus 1, KOS
[11] = Cytotoxicity against MDCK cells assessed as altered cell morphology; assay type: cell-based, Canis lupus familiaris; settings: dog; method in brief: as §2
Bacillus subtilis = experiment: Antimicrobial activity against Bacillus subtilis after 24 hrs by tube dilution method; assay type: functional
Method in brief: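 Serial dilutions in double-strength nutrient broth (I.P.) with ciprofloxacin as reference, tube dilution, incubated 37 °C for 24 h. MIC is the lowest concentration that inhibited growth.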

Coxsackievirus B4 [12] = experiment: Antiviral activity against Coxsackie virus B4 infected in african green monkey Vero cells assessed as inhibition of virus induced cytopathicity after 2 to 4 days by MTS assay; assay type: functional, organism-based; settings: Enterovirus B
Influenza A virus [13] = experiment: Antiviral activity against Influenza A H3N2 virus subtype infected in MDCK cells assessed as inhibition of virus induced cytopathicity by visual scoring of CPE; assay type: functional, organism-based
Influenza A virus [14] = experiment: Antiviral activity against Influenza A H1N1 virus subtype infected in MDCK cells assessed as inhibition of virus induced cytopathicity after 2 to 4 days by MTS assay; assay type: functional, organism-based
Escherichia coli = experiment: Antimicrobial activity against Escherichia coli after 24 hrs by tube dilution method; assay type: functional
Sindbis virus = experiment: Antiviral activity against Sindbis virus infected in african green monkey Vero cells assessed as inhibition of virus induced cytopathicity after 2 to 4 days by MTS assay; assay type: functional, organism-based
Coxsackievirus B4 [15] = experiment: Antiviral activity against coxsackievirus B4 infected in human HeLa cells assessed as inhibition of virus induced cytopathicity after 2 to 4 days by MTS assay; assay type: functional, organism-based; settings: Enterovirus B
MDCK = experiment: Cytotoxicity against MDCK cells assessed as cell viability by MTS assay; assay type: cell-based, Canis lupus familiaris; settings: dog, mdck; method in brief: as §1
[16] = tested on: Mammalian orthoreovirus 1; experiment: Antiviral activity against Reovirus 1 virus infected in african green monkey Vero cells assessed as inhibition of virus induced cytopathicity after 2 to 4 days by MTS assay; assay type: functional, organism-based; settings: Mammalian orthoreovirus 1, Vero
HeLa = experiment: Cytotoxicity against human HeLa cells assessed as cell viability by MTS assay; assay type: cell-based; settings: hela; method in brief: as §1
[17] = tested on: Vesicular stomatitis virus; experiment: Antiviral activity against Vesicular stomatitis virus infected in human HeLa cells assessed as inhibition of virus induced cytopathicity after 2 to 4 days by MTS assay; assay type: functional, organism-based
Influenza B virus [18] = experiment: Antiviral activity against Influenza B virus infected in MDCK cells assessed as inhibition of virus induced cytopathicity by visual scoring of CPE; assay type: functional, organism-based
[19] = tested on: Vesicular stomatitis virus; experiment: Antiviral activity against Vesicular stomatitis virus infected in HEL cells assessed as inhibition of virus induced cytopathicity after 2 to 4 days by MTS assay; assay type: functional, organism-based
Human alphaherpesvirus 2 = experiment: Antiviral activity against Herpes simplex virus 2 G infected in HEL cells assessed as inhibition of virus induced cytopathicity after 2 to 4 days by MTS assay; assay type: functional, organism-based; settings: Human alphaherpesvirus 2, strain G
Punta Toro virus = experiment: Antiviral activity against Punta Toro virus infected in african green monkey Vero cells assessed as inhibition of virus induced cytopathicity after 2 to 4 days by MTS assay; assay type: functional, organism-based
[20] = tested on: Respiratory syncytial virus; experiment: Antiviral activity against Respiratory syncytial virus infected in human HeLa cells assessed as inhibition of virus induced cytopathicity after 2 to 4 days by MTS assay; assay type: functional, organism-based
Felid alphaherpesvirus 1 = experiment: Antiviral activity against Feline herpesvirus 1 infected in cat CRFK cells assessed as inhibition of virus induced cytopathicity after 2 to 4 days by MTS assay; assay type: functional, organism-based; settings: Felid alphaherpesvirus 1, CRFK
[21] = Cytotoxicity against african green monkey Vero cells assessed as altered cell morphology; assay type: cell-based; settings: chlorocebus sabaeus; method in brief: as §2
[22] = Cytotoxicity against human HEL cells assessed as altered cell morphology; assay type: cell-based; method in brief: as §2
Feline coronavirus = experiment: Antiviral activity against Feline coronavirus infected in cat CRFK cells assessed as inhibition of virus induced cytopathicity after 2 to 4 days by MTS assay; assay type: functional, organism-based; settings: Alphacoronavirus 1, CRFK
Human respirovirus 3 = experiment: Antiviral activity against parainfluenza-3 virus infected in african green monkey Vero cells assessed as inhibition of virus induced cytopathicity after 2 to 4 days by MTS assay; assay type: functional, organism-based; settings: Human respirovirus 3, Vero

SMILES | EC50 [1] [µg/mL] | MFC (Aspergillus niger) [µg/mL] | CC50 [3] [µg/mL] | EC50 (Influenza A virus [4]) [µg/mL] | EC50 (Influenza A virus [5]) [µg/mL] | MBC (Staphylococcus aureus) [µg/mL] | MCC [6] [µg/mL] | EC50 (Human alphaherpesvirus 1 [7]) [µg/mL] | EC50 [8] [µg/mL] | EC50 (Coxsackievirus B4 [9]) [µg/mL] | EC50 (Vaccinia virus) [µg/mL] | MFC (Candida albicans) [µg/mL] | EC50 (Human alphaherpesvirus 1 [10]) [µg/mL] | MCC [11] [µg/mL] | MBC (Bacillus subtilis) [µg/mL] | EC50 (Coxsackievirus B4 [12]) [µg/mL] | EC50 (Influenza A virus [13]) [µg/mL] | EC50 (Influenza A virus [14]) [µg/mL] | MBC (Escherichia coli) [µg/mL] | EC50 (Sindbis virus) [µg/mL] | other results
Nc1ccccc1C(=O)n1c(-c2ccc(S(=O)(=O)O)cc2)nc2ccccc21 | > 20 | > 50 | 11 (≈ 28 µM) | > 4 | > 4 | 50 (≈ 127 µM) | ≥ 20 | > 100 | > 20 | > 20 | > 100 | 50 (≈ 127 µM) | > 100 | ≥ 4 | > 50 | > 4 | > 4 | > 4 | 1.56 (≈ 3.97 µM) | > 4 | EC50 (Influenza B virus [2]): > 4 µg/mL; EC50 (Coxsackievirus B4 [15]): > 20 µg/mL; CC50 (MDCK): 4.1 µg/mL (≈ 10.4 µM); EC50 [16]: > 4 µg/mL; CC50 (HeLa): > 100 µg/mL; EC50 [17]: > 20 µg/mL; EC50 (Influenza B virus [18]): > 4 µg/mL; EC50 [19]: > 100 µg/mL; EC50 (Human alphaherpesvirus 2): > 100 µg/mL; EC50 (Punta Toro virus): > 4 µg/mL; EC50 [20]: > 20 µg/mL; EC50 (Felid alphaherpesvirus 1): > 4 µg/mL; MCC [21]: 20 µg/mL; MCC [22]: > 100 µg/mL; EC50 (Feline coronavirus): > 4 µg/mL; EC50 (Human respirovirus 3): > 4 µg/mL
O=C(c1ccccc1O)n1c(-c2ccc(S(=O)(=O)O)cc2)nc2ccccc21 | > 100 | > 50 | > 100 | > 20 | > 20 | 25 (≈ 63.4 µM) | > 100 | > 100 | > 100 | > 100 | > 100 | 50 (≈ 127 µM) | > 100 | 100 | 25 (≈ 63.4 µM) | > 100 | > 20 | > 20 | 12.5 (≈ 31.7 µM) | > 100 | EC50 (Influenza B virus [2]): > 20 µg/mL; EC50 (Coxsackievirus B4 [15]): > 100 µg/mL; CC50 (MDCK): > 100 µg/mL; EC50 [16]: > 100 µg/mL; CC50 (HeLa): > 100 µg/mL; EC50 [17]: > 100 µg/mL; EC50 (Influenza B virus [18]): > 20 µg/mL; EC50 [19]: > 100 µg/mL; EC50 (Human alphaherpesvirus 2): > 100 µg/mL; EC50 (Punta Toro virus): > 100 µg/mL; EC50 [20]: > 100 µg/mL; EC50 (Felid alphaherpesvirus 1): > 100 µg/mL; MCC [21]: > 100 µg/mL; MCC [22]: > 100 µg/mL; EC50 (Feline coronavirus): > 100 µg/mL; EC50 (Human respirovirus 3): > 100 µg/mL
C=CC(=O)n1c(-c2ccc(S(=O)(=O)O)cc2)nc2ccccc21 | > 100 | > 50 | > 82 | > 0.8 | > 0.8 | 6.25 (≈ 19 µM) | > 100 | > 20 | > 100 | > 100 | > 20 | > 50 | > 20 | ≥ 0.8 | 12.5 (≈ 38.1 µM) | > 100 | > 0.8 | > 0.8 | 1.56 (≈ 4.75 µM) | > 100 | EC50 (Coxsackievirus B4 [15]): > 100 µg/mL; CC50 (MDCK): 14.1 µg/mL (≈ 42.9 µM); EC50 [16]: > 100 µg/mL; CC50 (HeLa): > 100 µg/mL; EC50 [17]: > 100 µg/mL; EC50 [19]: > 20 µg/mL; EC50 (Human alphaherpesvirus 2): > 20 µg/mL; EC50 (Punta Toro virus): > 100 µg/mL; EC50 [20]: > 100 µg/mL; EC50 (Felid alphaherpesvirus 1): > 20 µg/mL; MCC [21]: > 100 µg/mL; MCC [22]: 100 µg/mL; EC50 (Feline coronavirus): > 20 µg/mL; EC50 (Human respirovirus 3): > 100 µg/mL
